Experimental data taken from ChEMBL document CHEMBL4706580, “4-Amino-1,2,4-triazole-3-thione-derived Schiff bases as metallo-β-lactamase inhibitors” (Eur J Med Chem, 2020).
The source made the active and inactive calls. The calls are words filed in the database; no cut-off is given here.

Assays:
[1] = Inhibition of beta-lactamase CphA (unknown origin) expressed in Escherichia coli BL21(DE3) using imipenem as substrate by measuring substrate hydrolysis by spectrophotometric analysis
Procedure, shortened: (§1)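 Enzyme 0.2–0.8 nM in 15 mM cacodylate pH 6.5, no added zinc, pre-incubated 30 min at 21 °C with inhibitor (100 μM screen). Imipenem substrate added from 10 mM stock; hydrolysis at 300 nm, 30 °C. Residual activity vs three uninhibited samples; Ki (1–100 μM inhibitor) by Hanes linearization, competitive model. Triplicate.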

[2] = Inhibition of beta-lactamase IMP-1 (unknown origin) expressed in Escherichia coli BL21(DE3) using imipenem as substrate by measuring substrate hydrolysis at 100 uM by spectrophotometric analysis
Procedure, shortened: (§2)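 Purified enzyme (overproduced in E. coli BL21(DE3), pET-9a; ion-exchange and gel filtration), 1-70 nM final. Reporter substrate 150 μM imipenem, read at 300 nm, 30 °C, 50 mM HEPES pH 7.5. Single-point screen at 100 or 200 μM; Ki from v0/vi vs [I] (0.5–1,000 μM final) assuming competitive inhibition, or Dixon plot. Triplicate.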

[3] = Inhibition of beta-lactamase NDM1 (unknown origin) expressed in Escherichia coli BL21(DE3) using cefotaxime/nitrocefin as substrate by measuring substrate hydrolysis at 200 uM by spectrophotometric analysis
[4] = Inhibition of beta-lactamase VIM2 (unknown origin) expressed in Escherichia coli BL21(DE3) using imipenem as substrate by measuring substrate hydrolysis at 200 uM by spectrophotometric analysis; procedure, shortened: as §2
[5] = Inhibition of beta-lactamase VIM2 (unknown origin) expressed in Escherichia coli BL21(DE3) using imipenem as substrate by measuring substrate hydrolysis at 100 uM by spectrophotometric analysis; procedure, shortened: as §2
[6] = Inhibition of beta-lactamase VIM4 (unknown origin) expressed in Escherichia coli BL21(DE3) using imipenem as substrate by measuring substrate hydrolysis by spectrophotometric analysis; procedure, shortened: as §2
[7] = Inhibition of beta-lactamase NDM1 (unknown origin) expressed in Escherichia coli BL21(DE3) using cefotaxime/nitrocefin as substrate by measuring substrate hydrolysis at 100 uM by spectrophotometric analysis
[8] = Inhibition of beta-lactamase L1 (unknown origin) expressed in Escherichia coli BL21(DE3) using nitrocefin as substrate by measuring substrate hydrolysis preincubated for 30 mins by spectrophotometric analysis
Procedure, shortened: (§3)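 Enzyme 0.2–0.8 nM in 25 mM HEPES pH 7.5 with 50 μM ZnCl2 final, pre-incubated 30 min at 21 °C with inhibitor (100 μM screen). Nitrocefin 100 μM final, read at 482 nm, 30 °C. Residual activity vs three uninhibited samples; Ki (1–100 μM inhibitor) from Hanes linearization, competitive model. Triplicate.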

[9] = Inhibition of beta-lactamase VIM2 (unknown origin) expressed in Escherichia coli BL21(DE3) using imipenem as substrate by measuring substrate hydrolysis by spectrophotometric analysis; procedure, shortened: as §2
[10] = Inhibition of beta-lactamase NDM1 (unknown origin) expressed in Escherichia coli BL21(DE3) using cefotaxime/nitrocefin as substrate by measuring substrate hydrolysis by spectrophotometric analysis
Procedure, shortened: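 His-tagged enzyme from E. coli BL21(DE3) pET-15b, affinity-purified, 1-70 nM final. Reporter substrate 120 μM cefotaxime (260 nm) or 100 μM nitrocefin (482 nm), 30 °C, 50 mM HEPES pH 7.5. Inhibitor 0.5–1,000 μM final; competitive Ki from v0/vi vs [I] slope or Dixon plot. Triplicate.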

[11] = Inhibition of beta-lactamase CphA (unknown origin) expressed in Escherichia coli BL21(DE3) using imipenem as substrate by measuring substrate hydrolysis at 100 uM by spectrophotometric analysis; procedure, shortened: as §1
[12] = Inhibition of beta-lactamase VIM4 (unknown origin) expressed in Escherichia coli BL21(DE3) using imipenem as substrate by measuring substrate hydrolysis at 100 uM by spectrophotometric analysis; procedure, shortened: as §2
[13] = Inhibition of beta-lactamase L1 (unknown origin) expressed in Escherichia coli BL21(DE3) using nitrocefin as substrate by measuring substrate hydrolysis at 100 uM preincubated for 30 mins by spectrophotometric analysis; procedure, shortened: as §3
[14] = Inhibition of beta-lactamase IMP-1 (unknown origin) expressed in Escherichia coli BL21(DE3) using imipenem as substrate by measuring substrate hydrolysis at 200 uM by spectrophotometric analysis; procedure, shortened: as §2
[15] = Inhibition of beta-lactamase VIM-4 (unknown origin) expressed in Escherichia coli LZ2310 assessed as potentiation of ampicillin antibacterial activity by measuring ampicillin induced diameter of inhibition zone at 40 uM incubated for 18 hrs by disk diffusion method (reference value: 6 mm)
Procedure, shortened: (§4)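 Efflux-deficient E. coli LZ2310 (NorE, MdfA, AcrA knocked out) carrying pLB-II with the cloned MBL gene. Mueller-Hinton, CLSI disk diffusion; antibiotic disks (30 µg cefoxitin for VIM-2, 10 µg ampicillin for VIM-4, 30 µg ceftazidime for NDM-1/IMP-1) loaded with inhibitor in DMSO (≤15 µL). Zone diameter after 18 h, 35 ± 1 °C; DMSO and 220 µg EDTA controls. Triplicate.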

[16] = Inhibition of beta-lactamase VIM-2 (unknown origin) expressed in Escherichia coli LZ2310 assessed as potentiation of cefoxitin antibacterial activity by measuring cefoxitin induced diameter of inhibition zone at 40 uM incubated for 18 hrs by disk diffusion method (reference value: 14 mm); procedure, shortened: as §4
[17] = Inhibition of beta-lactamase L1 (unknown origin) expressed in Escherichia coli BL21(DE3) using nitrocefin as substrate by measuring substrate hydrolysis at 200 uM preincubated for 30 mins by spectrophotometric analysis

SMILES	Ki [1] [µM]	inhibition [2]	inhibition [3]	inhibition [4]	inhibition [5]	Ki [6] [µM]	inhibition [7]	Ki [8] [µM]	Ki [9] [µM]	Ki [10] [µM]	inhibition [11] [%]	inhibition [12] [%]	inhibition [13]	inhibition [14]	inhibition zone (IZ) [15] [mm]	inhibition zone (IZ) [16] [mm]	inhibition [17]
Oc1ccc(/C=N/n2c(-c3cc(O)ccc3O)n[nH]c2=S)c(O)c1	5	50%	inactive	inactive	inactive	3	inactive	15									
O=C(O)c1ccccc1/C=N/n1c(-c2cccc3ccccc23)n[nH]c1=S		35%						1.1	14.5	76	56	53					
O=C(O)c1ccccc1/C=N/n1c(-c2cccc(F)c2)n[nH]c1=S		inactive		inactive	inactive							51	40%	inactive			
Oc1ccc(/C=N/n2c(-c3ccccc3)n[nH]c2=S)c(O)c1	26	54%				1.7							46%		6	14	
Cc1ccccc1-c1n[nH]c(=S)n1/N=C/c1cc(O)ccc1[N+](=O)[O-]	9	47%	inactive	inactive	inactive		inactive	16				32					
O=C(O)c1ccccc1/C=N/n1c(-c2cccc(Br)c2)n[nH]c1=S		inactive	inactive		35%	2	inactive	3						inactive			
O=C(O)c1cccc(-c2cccc(/C=N/n3c(-c4ccc5ccccc5c4)n[nH]c3=S)c2)c1		inactive	50%		30%	2.8							45%	inactive			
Oc1ccc(/C=N/n2c(-c3cccc(-c4ccccc4)c3)n[nH]c2=S)c(O)c1		inactive			45%		65%					65	inactive	inactive			inactive
Oc1ccc(/C=N/n2c(C(c3ccccc3)c3ccccc3)n[nH]c2=S)c(O)c1		inactive	inactive	inactive	inactive		inactive					50	inactive	inactive			inactive
Oc1ccc(/C=N/n2c(-c3cccc(Cl)c3)n[nH]c2=S)c(O)c1		66%	50%			3					35		30%				
Oc1ccc(/C=N/n2c(-c3cc4ccccc4[nH]3)n[nH]c2=S)c(O)c1		inactive	inactive	inactive	inactive		inactive					55	inactive	inactive			inactive
Cc1ccccc1-c1n[nH]c(=S)n1/N=C/c1ccccc1C#N			60%	inactive	inactive	6.5							inactive	50%			inactive
Cc1ccccc1-c1n[nH]c(=S)n1/N=C/c1ccc([N+](=O)[O-])cc1		43%	inactive	inactive	inactive	1.4	inactive				59		56%		6		
O=C(O)c1ccccc1/C=N/n1c(-c2ccc3ccccc3c2O)n[nH]c1=S		inactive	60%	inactive	inactive	2		0.5						inactive			
O=C(O)c1ccccc1/C=N/n1c(-c2ccccc2-c2ccccc2)n[nH]c1=S		inactive		inactive	inactive		32%					49	inactive	inactive			inactive
Cc1ccccc1-c1n[nH]c(=S)n1/N=C/c1ccccc1	70	34%				20	32%		20				inactive				inactive
Oc1ccc(/C=N/n2c(-c3ccc4ccccc4c3)n[nH]c2=S)c(O)c1		inactive	inactive				inactive					55	inactive	inactive			inactive
Oc1ccc(/C=N/n2c(-c3cc(Cl)cc(Cl)c3)n[nH]c2=S)c(O)c1		55%				4	50%		3.8				40%			14	
O=C(O)c1ccccc1/C=N/n1c(Cc2ccccc2)n[nH]c1=S		48%	60%						3.2		51	57	59%			14	
Oc1ccc(/C=N/n2c(CCc3ccccc3)n[nH]c2=S)c(O)c1	6	45%							9	168		54	51%			14	
Oc1ccc(/C=N/n2c(Cc3ccc4ccccc4c3)n[nH]c2=S)c(O)c1		64%	inactive	inactive	inactive		inactive					30	inactive				inactive
S=c1[nH]nc(-c2ccccc2-c2ccccc2)n1/N=C/c1ccc(OCc2ccccc2)cc1		inactive		inactive	inactive		45%						inactive	inactive			inactive
Cc1ccccc1-c1n[nH]c(=S)n1/N=C/c1ccc(O)cc1		37%	inactive	inactive	inactive	1.3	inactive				35		43%				
